Only some compounds are listed: those with a hit (about 1.5% of all), similar ones and a draw of the others.
PGC1a acetyl inh – PGC1a acetylation modulation, inhibitor mode; U2OS PGC1a acetylation, AlphaScreen anti-acetyl-lysine; with virally co-expressed GCN5 acetyltransferase; inhibition, % at 15.6 µM; hit rate 0.17% among 350,000;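 active means every replicate shows inhibition of at least 40%; inconclusive means mean inhibition at least 40% but some replicate below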;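 further: 0% = neutral control wells and 100% = positive control wells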
MITF TRPM1 HTS – increases MITF-driven TRPM1 promoter luciferase signal; SK-MEL-5 TRPM1-promoter luciferase, 24 h; % of positive control, neutral wells = 0; activation, % at 12.5 µM; hit rate 0.75% among 300,000; AID 588334;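 active means mean activation of at least 80% with every replicate also reaching 80%; inconclusive means mean reaches 80% but some replicate falls short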;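 further: 0% = neutral control wells and 100% = parthenolide positive control wells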
Wnt act – activators of Wnt/beta-catenin signaling; Wnt/beta-catenin reporter cell assay, activator, plate reader; activation, % at 9.35 µM; hit rate 1.2% among 300,000; AID 743398; in the data active means activation above about 30%, passing the limit was not always enough; inconclusive means no clear call, values can overlap the other calls;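 further: 0% = neutral control wells and 100% = positive control wells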
Cneo AK release – causes C. neoformans cell lysis | adenylate kinase release luminescence, 4 h; normalised: neutral wells 0, clomiphene wells 100 | lysis activity, % at 15 µM | hit rate 0.2% among 360,000 | AID 651654;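 active means mean lysis activity across replicates of at least 80%, whatever share of replicates individually reach that level; inactive means mean lysis activity below 80%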
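Test system: log-phase Cryptococcus neoformans yeast cells. Input: 5 × 10^6 yeast cells/mL. Medium: fresh YPD growth medium. Doses: single dose. Incubation: static 4 h at 37 °C with compound, 1 h detection. Measured by: luminescent adenylate kinase detection reagent. Read-out: signal increase indicating cell lysis. Benchmarks: Clomiphene.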
* = called active by the depositor.

O=C(COC(=O)c1ccc(F)c(S(=O)(=O)N2CCCCC2)c1)NCc1ccc(F)cc1 was read as PGC1a acetyl inh 1, MITF TRPM1 HTS 8, Wnt act 40* and Cneo AK release 6.
`O=C(C[C@H]1CC[C@@H](NC(=O)Cc2ccccn2)[C@@H](CO)O1)NCCc1ccncc1` gave PGC1a acetyl inh 7 and Cneo AK release -26.
`O=C(Nc1ccc(F)cc1)N1CCc2ccccc2C1` gave PGC1a acetyl inh 7, MITF TRPM1 HTS 42 and Wnt act 57*.
`Cc1cc(C)c(C#N)c(N2CCN(c3ccccc3)CC2)n1` gave PGC1a acetyl inh 49*, MITF TRPM1 HTS 1, Wnt act 4 and Cneo AK release -9.
`CCOC(=O)[C@@H]1[C@@H]2C=C[C@]3(O2)[C@H](C(=O)NCc2ccccc2)N(CCCCCCO)C(=O)[C@@H]13` gave PGC1a acetyl inh 11 and Cneo AK release 51.
`C/C=C/c1ccc2c(c1)O[C@H](CN(C)C(=O)Cc1cccnc1)[C@H](C)CN([C@H](C)CO)S2(=O)=O` gave PGC1a acetyl inh 14 and Cneo AK release 8.
For Cn1c2ccccc2c(=O)c2ccc(Cl)cc21 the results were Wnt act 5 and Cneo AK release -2.
For CCC(=O)N1[C@@H]2Cn3c(ccc(C4=CCCCC4)c3=O)[C@H]1[C@@H](C(=O)N[C@H](C)c1ccccc1)[C@@H]2CO the results were Cneo AK release 93*.
`Cn1cnc(CCNC(=O)C[C@H]2CC[C@@H]3[C@H](COC[C@H](O)CN3C(=O)Nc3ccccc3)O2)c1` gave PGC1a acetyl inh 1 and Cneo AK release 0.
N#C[C@@H]1[C@@H](c2ccc(C#CCC3CCCC3)cc2)[C@H](CO)N1C(=O)c1ccccn1 was read as PGC1a acetyl inh -32 and Cneo AK release -1.
For CC1CCC(NC(=O)CCNC(=O)c2ccc(Br)cc2)CC1 (configuration not stated) the results were MITF TRPM1 HTS 82*, Wnt act -5 and Cneo AK release -1.
Screening O=c1c2cccc(Cl)c2nc2n1Cc1ccccc1-2 returned PGC1a acetyl inh 7, Wnt act 39* and Cneo AK release 5.
For CC(=O)c1ccc(OCc2ccccc2)c(C)c1O the results were MITF TRPM1 HTS 77, Wnt act 31* and Cneo AK release 0.
`COc1ccc2c3c(n(C)c2c1)[C@@H](CO)N(C(=O)Nc1cccc(F)c1)CC31CN(C)C1` gave PGC1a acetyl inh -4.
Screening CC(=O)c1ccc(NCC2COc3ccccc3O2)c([N+](=O)[O-])c1 (configuration not stated) returned PGC1a acetyl inh -25, MITF TRPM1 HTS 64, Wnt act 76* and Cneo AK release 6.
COCC(=O)N[C@@H]1C=C[C@H](CC(=O)NCc2ccccc2OC)O[C@@H]1CO was read as PGC1a acetyl inh 0 and Cneo AK release -2.
`C[C@@H]1CN([C@@H](C)CO)C(=O)c2cc(NS(=O)(=O)c3ccc(F)cc3)ccc2O[C@@H](C)CCCCO[C@H]1CN(C)S(=O)(=O)c1ccc(F)cc1` gave PGC1a acetyl inh -8 and Cneo AK release 101*.
`COc1ccc(NC(=O)/C=C/c2cccc(F)c2)cn1` gave MITF TRPM1 HTS 31, Wnt act 36* and Cneo AK release -6.
`COc1ccc(NC(=O)Nc2ccc3c(c2)CC(=O)N([C@H](C)CO)C[C@@H](C)[C@@H](CN(C)C(=O)Nc2ccc(OC)cc2)O3)cc1` gave PGC1a acetyl inh -8 and Cneo AK release -3.
Screening COCC#Cc1cnc2c(c1)C(=O)N([C@@H](C)CO)C[C@H](C)[C@H](CN(C)C(=O)Nc1ccccc1OC)O2 returned PGC1a acetyl inh -3 and Cneo AK release -3.
Screening C[C@@H]1CCCCO[C@@H](CN(C)S(=O)(=O)c2cccs2)[C@H](C)CN([C@@H](C)CO)C(=O)c2cc(NS(=O)(=O)c3ccc(F)cc3)ccc2O1 returned PGC1a acetyl inh -2 and Cneo AK release -2.
COc1ccc(NC2=Nc3ccccc3CC2)cc1 was read as PGC1a acetyl inh -5, MITF TRPM1 HTS 91*, Wnt act 39* and Cneo AK release 0.
For O=C(COc1cc(F)ccc1[N+](=O)[O-])Nc1ccc2c(c1)OCO2 the results were PGC1a acetyl inh -4, MITF TRPM1 HTS 65, Wnt act 22 and Cneo AK release 1.
Screening COc1cccc(/C=N/NC(=O)c2cccs2)c1 returned PGC1a acetyl inh -4 and Wnt act 40*.
COc1ccc(NC(=O)c2cnc3sccn3c2=O)cc1 was read as PGC1a acetyl inh 1, MITF TRPM1 HTS 19, Wnt act 42* and Cneo AK release -1.
C[C@H]1CN([C@@H](C)CO)C(=O)c2cc(NC(=O)CCCN(C)C)ccc2O[C@@H]1CN(C)C was read as PGC1a acetyl inh -1 and Cneo AK release 1.
For Cc1cc(-c2onc(C)c2C(=O)Oc2ccc(Cl)cc2)no1 the results were PGC1a acetyl inh -6, MITF TRPM1 HTS 5 and Wnt act -5.
Screening CC1(C)CNC(=O)c2sc(NC(=O)c3ccccc3)nc2C1 returned PGC1a acetyl inh -16, MITF TRPM1 HTS 91*, Wnt act 0 and Cneo AK release 8.
`COc1cccc(/C=N/Nc2ccccc2C(=O)O)c1O` gave PGC1a acetyl inh 6, MITF TRPM1 HTS 26, Wnt act 35* and Cneo AK release -2.
For CCC(=O)N/C(N)=N/c1nc2ccccc2o1 the results were MITF TRPM1 HTS inconclusive and Wnt act 11.
Screening COc1ccc(OC(=O)c2cccc([N+](=O)[O-])c2)c(C(=O)/C=C/c2cccs2)c1 returned PGC1a acetyl inh 4, MITF TRPM1 HTS 7, Wnt act -4 and Cneo AK release 1.
COC(=O)CSC(C(=O)Nc1ccc(C)c(C)c1)c1ccccc1 (configuration not stated) was read as PGC1a acetyl inh 2, MITF TRPM1 HTS 29, Wnt act 35* and Cneo AK release 1.
For CN1CCN(C(=O)C[C@@H]2C[C@@H]3c4cc(NC(=O)C5CCOCC5)ccc4O[C@@H]3[C@H](CO)O2)CC1 the results were PGC1a acetyl inh -11 and Cneo AK release -8.
O=C(c1cccs1)N1CCN=C1SCc1ccc(F)cc1 was read as MITF TRPM1 HTS 9 and Wnt act 37*.
`ClCCn1cnc2c(SCc3ccccc3)ncnc21` gave PGC1a acetyl inh 25, MITF TRPM1 HTS 138*, Wnt act 11 and Cneo AK release 1.
Screening COc1ccc(NC(=O)Nc2nnc(-c3ccco3)s2)cc1 returned PGC1a acetyl inh 2, MITF TRPM1 HTS 78, Wnt act 53* and Cneo AK release -1.
